Assay results taken from ChEMBL document CHEMBL1144932, “Design, synthesis, and biological properties of new bis(acridine-4-carboxamides) as anticancer agents” (J Med Chem, 2003).
Values belong to the compound of their own block, whether it stands above or below them.

Key:
[1] = species: Homo sapiens; test: In vitro cytotoxic activity against human colon adenocarcinoma (HT-29).; assay type: functional
In short: (§1)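 HT29 cells were seeded at 2.5 × 10^4 cells/mL of medium and drug solutions were added. Exposure lasted 144 h. IC50 is the drug concentration inhibiting cell growth by 50%. Assays were run in triplicate.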

[2] = Apparent equilibrium constant for DNA binding (G-C); assay type: ADME
In short: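 Ethidium displacement at pH 7.0 in buffer of 10 mM Na2HPO4, 10 mM NaH2PO4, 1 mM EDTA with 1.26 μM ethidium bromide and 1 μM CT-DNA, [poly(dA-dT)]2 or [poly(dG-dC)]2. Drug stock (~5 mM in DMSO) added serially. Fluorescence read at 20 °C, excitation 546 nm, emission 595 nm. C50 is the mean of three determinations. Kapp = 1.26/C50 × 10^7.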

[3] = tested on: OVCAR-4; test: Percent growth of ovarian OVCAR-4 cell line at compound concentration 10e-5 was determined; assay type: functional, Homo sapiens
In short: (§2)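 Cells in the NCI panel were exposed for 48 h to 10^-8, 10^-6 and 10^-4 or 10^-5 M drug. Growth is given as percent of untreated control (100%). Negative values are the percent of cells killed relative to the initial cell number.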

[4] = tested on: DU-145; test: Percent growth of prostate DU-145 cell line at compound concentration 10e-8 was determined; assay type: functional, Homo sapiens; in short: as §2
[5] = tested on: LOX IMVI; test: Percent growth of melanoma LOX IMVI cell line at compound concentration 10e-6 was determined; assay type: functional, Homo sapiens; in short: as §2
[6] = tested on: LOX IMVI; test: Percent growth of melanoma LOX IMVI cell line at compound concentration 10e-5 was determined; assay type: functional, Homo sapiens; in short: as §2
[7] = tested on: 786-0; test: Percent growth of renal 786-0 cell line at compound concentration 10e-8 was determined; assay type: functional, Homo sapiens; in short: as §2
[8] = tested on: DU-145; test: Percent growth of prostate DU-145 cell line at compound concentration 10e-5 was determined; assay type: functional, Homo sapiens; in short: as §2
[9] = tested on: 786-0; test: Percent growth of renal 786-0 cell line at compound concentration 10e-5 was determined; assay type: functional, Homo sapiens; in short: as §2
[10] = tested on: OVCAR-4; test: Percent growth of ovarian OVCAR-4 cell line at compound concentration 10e-8 was determined; assay type: functional, Homo sapiens; in short: as §2
[11] = tested on: RPMI-8226; test: Percent growth of leukemia RPMI-8226 cell line at compound concentration 10e-5 was determined; assay type: functional, Homo sapiens; in short: as §2
[12] = tested on: HCT-116; test: Percent growth of colon HCT116 cell line at compound concentration 10e-8 was determined; assay type: functional, Homo sapiens; in short: as §2
[13] = tested on: LOX IMVI; test: Percent growth of melanoma LOX IMVI cell line at compound concentration 10e-8 was determined; assay type: functional, Homo sapiens; in short: as §2
[14] = tested on: SNB-19; test: Percent growth of CNS SNB-19 cell line at compound concentration 10e-5 was determined; assay type: functional, Homo sapiens; in short: as §2
[15] = tested on: SNB-19; test: Percent growth of CNS SNB-19 cell line at compound concentration 10e-6 was determined; assay type: functional, Homo sapiens; in short: as §2
[16] = tested on: RPMI-8226; test: Percent growth of leukemia RPMI-8226 cell line at compound concentration 10e-8 was determined; assay type: functional, Homo sapiens; in short: as §2
[17] = tested on: RPMI-8226; test: Percent growth of leukemia RPMI-8226 cell line at compound concentration 10e-6 was determined; assay type: functional, Homo sapiens; in short: as §2
[18] = tested on: OVCAR-4; test: Percent growth of ovarian OVCAR-4 cell line at compound concentration 10e-6 was determined; assay type: functional, Homo sapiens; in short: as §2
[19] = tested on: NCI-H460; test: Percent growth of lung-NSC NCI-H460 cell line at compound concentration 10e-6 was determined; assay type: functional, Homo sapiens; in short: as §2
[20] = tested on: NCI-H460; test: Percent growth of lung-NSC NCI-H460 cell line at compound concentration 10e-5 was determined; assay type: functional, Homo sapiens; in short: as §2
[21] = tested on: 786-0; test: Percent growth of renal 786-0 cell line at compound concentration 10e-6 was determined; assay type: functional, Homo sapiens; in short: as §2
[22] = tested on: SNB-19; test: Percent growth of CNS SNB-19 cell line at compound concentration 10e-8 was determined; assay type: functional, Homo sapiens; in short: as §2
[23] = tested on: HCT-116; test: Percent growth of colon HCT116 cell line at compound concentration 10e-5 was determined; assay type: functional, Homo sapiens; in short: as §2
[24] = tested on: HCT-116; test: Percent growth of colon HCT116 cell line at compound concentration 10e-6 was determined; assay type: functional, Homo sapiens; in short: as §2
[25] = tested on: MCF7; test: Percent growth of breast MCF-7 cell line at compound concentration 10e-8 was determined; assay type: functional, Homo sapiens; in short: as §2
[26] = tested on: DU-145; test: Percent growth of prostate DU-145 cell line at compound concentration 10e-6 was determined; assay type: functional, Homo sapiens; in short: as §2
[27] = tested on: NCI-H460; test: Percent growth of lung-NSC NCI-H460 cell line at compound concentration 10e-8 was determined; assay type: functional, Homo sapiens; in short: as §2
[28] = tested on: MCF7; test: Percent growth of breast MCF-7 cell line at compound concentration 10e-6 was determined; assay type: functional, Homo sapiens; in short: as §2
[29] = tested on: MCF7; test: Percent growth of breast MCF-7 cell line at compound concentration 10e-5 was determined; assay type: functional, Homo sapiens; in short: as §2
[30] = species: Homo sapiens; test: In vitro cytotoxic activity against human colon adenocarcinoma (HT-29); assay type: functional; in short: as §1

Structure (SMILES): CN(C)CCNC(=O)c1ccc(NCCN(C)C)c2c(O)c3cc(O)ccc3nc12
IC50 [1]: 2000 nM

K app [2]: 7.2e+06 M⁻¹
Structure (SMILES): CN(C)CCNC(=O)c1ccc(NCCN(C)CCNc2ccc(C(=O)NCCN(C)C)c3nc4ccccc4cc23)c2cc3ccccc3nc12
IC50 [1]: 470 nM

K app [2]: 1.4e+07 M⁻¹
Structure (SMILES): CN(C)CCNC(=O)c1ccc(NCCN(C)CCNc2ccc(C(=O)NCCN(C)C)c3nc4ccc(O)cc4c(O)c23)c2c(O)c3cc(O)ccc3nc12
IC50 [1]: > 10000 nM

K app [2]: 1.4e+08 M⁻¹
Structure (SMILES): COc1ccc2nc3c(C(=O)NCCN(C)C)ccc(NCCCN(C)CCCNc4ccc(C(=O)NCCN(C)C)c5nc6ccc(OC)cc6c(O)c45)c3c(O)c2c1
IC50 [1]: 39 nM

K app [2]: 2.3e+08 M⁻¹
Structure (SMILES): CN(C)CCNC(=O)c1ccc(NCCN(C)C)c2cc3ccccc3nc12
IC50 [1]: 7 nM

K app [2]: 2.3e+08 M⁻¹
Structure (SMILES): CN(C)CCNC(=O)c1ccc(NCCCN(C)CCCNc2ccc(C(=O)NCCN(C)C)c3nc4ccc([N+](=O)[O-])cc4c(O)c23)c2c(O)c3cc([N+](=O)[O-])ccc3nc12
Growth [3]: -72%
Growth [4]: 55%
Growth [5]: -40%
Growth [6]: -93%
Growth [7]: 41%
Growth [8]: -93%
Growth [9]: -95%
Growth [10]: 67%
Growth [11]: -58%
IC50 [1]: < 0.1 nM
Growth [12]: 31%
Growth [13]: 28%
Growth [14]: -96%
Growth [15]: -7%
Growth [16]: 12%
Growth [17]: -44%
Growth [18]: 16%
Growth [19]: -31%
Growth [20]: -95%
Growth [21]: 6%
Growth [22]: 42%
Growth [23]: -94%
Growth [24]: -5%
Growth [25]: 26%
Growth [26]: -2%
Growth [27]: 28%
Growth [28]: 0%
Growth [29]: -86%

Structure (SMILES): CN(C)CCNC(=O)c1ccc(NCCN(C)C)c2c(=O)c3ccccc3[nH]c12
IC50 [1]: 94 nM

Structure (SMILES): COc1ccc2nc3c(C(=O)NCCN(C)C)ccc(NCCN(C)C)c3c(O)c2c1
IC50 [30]: 500 nM

Structure (SMILES): CN(C)CCNc1ccc(C(=O)NCCN(C)CCNC(=O)c2ccc(NCCN(C)C)c3c(O)c4ccccc4nc23)c2nc3ccccc3c(O)c12
IC50 [1]: 480 nM

Structure (SMILES): CN(C)CCNc1ccc(C(=O)NCCN(C)CCN(C)CCNC(=O)c2ccc(NCCN(C)C)c3c(O)c4ccccc4nc23)c2nc3ccccc3c(O)c12
IC50 [1]: 290 nM

Structure (SMILES): CN(C)CCNc1ccc(C(=O)NCCCNC(=O)c2ccc(NCCN(C)C)c3c(O)c4ccccc4nc23)c2nc3ccccc3c(O)c12
IC50 [1]: > 10000 nM

Structure (SMILES): CN(CCCNC(=O)c1ccc(Cl)c2c(O)c3ccccc3nc12)CCCNC(=O)c1ccc(Cl)c2c(O)c3ccccc3nc12
IC50 [1]: 340 nM

Structure (SMILES): CN(C)CCNc1ccc(C(=O)NCCCN(C)CCCNC(=O)c2ccc(NCCN(C)C)c3c(O)c4cc(O)ccc4nc23)c2nc3ccc(O)cc3c(O)c12
IC50 [1]: 800 nM
